# Assay results: PMC9060504 (Proceedings of the National Academy of Sciences of the …, 2022)
# Legend:
# [1] = molecular target: T1, STIM1 together with Orai3 (Homo sapiens, UniProt Q9BRQ5); conditions: cited from earlier work
# InsP3R = assay: Ca2+ imaging of IP3-mediated ER Ca2+ release in STIM DKO cells; type: cell-based; conditions: 100 μM
# Procedure, shortened: (§1)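 Cells were loaded with 5 μM Cal-590 in Ringer's solution for 60 min, excited at 560 nm, and imaged every 3 or 10 s. Each experiment recorded 10 to 97 cells, and their responses were averaged. The Ca2+ change after activating each transport mechanism with 100 μM test compound present was normalized to the change in DMSO-treated control cells.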
# [2] = tested on: O1N–O3C chimeric Orai channel; assay: Current recording, STIM1 with chimeric O1N–O3C channel; type: cell-based; conditions: 10 μM
# Procedure, shortened: (§2)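 Whole-cell currents were recorded from cells expressing the Orai1 mutant or the chimera (the chimera with STIM1). Cells were superfused with extracellular solution containing 10 mM Ca2+, with or without 10 μM test compound or 10 μM La3+. During recording, cells were kept dark or illuminated at the indicated wavelengths. Time courses and I-V plots were collected.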
# SOCE in TG neurons = assay: Ca2+ imaging of SOCE in cultured trigeminal ganglion neurons; type: cell-based, mouse; conditions: 100 μM
# Procedure, shortened: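 Mouse trigeminal ganglion neurons were acutely dissociated, cultured and loaded with Cal-590. They were held for 10 min in Ca2+-free solution with 1 μM thapsigargin, with or without 100 μM test compound. SOCE was then induced by superfusion with 0.5 mM Ca2+, without or with 360 nm illumination. Fluorescence time courses came from n = 71 to 179 cells per group.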
# Orai1 V102A = Orai1 V102A (Homo sapiens, UniProt Q96D31, V102A); assay: Current recording, constitutively open Orai1 V102A mutant; type: cell-based; conditions: 10 μM
# Procedure, shortened: as §2
# Orai2 = Orai2 (Homo sapiens, UniProt Q96SN7); assay: Ca2+ imaging of SOCE, Orai TKO HEK293 cells expressing STIM1 and Orai2; type: cell-based; conditions: 100 μM, dark
# [3] = molecular target: T1, STIM1 together with Orai3; assay: Whole-cell patch-clamp CRAC current in cells coexpressing STIM1 and Orai3; type: cell-based
# TRPV1 = TRPV1 (Homo sapiens, UniProt Q8NER1); assay: Ca2+ imaging of TRPV1-mediated Ca2+ influx in STIM DKO cells; type: cell-based; conditions: 100 μM
# Procedure, shortened: as §1
# Orai1 [4] = molecular target: T2, Orai1 (Homo sapiens, UniProt Q96D31); type: cell-based; conditions: Orai1 alone, 100 μM, with or without 360 nm light
# [5] = tested on: O3N–O1C chimeric Orai channel; assay: Current recording, STIM1 with chimeric O3N–O1C channel; type: cell-based; conditions: 10 μM
# Procedure, shortened: as §2
# Orai1 [6] = molecular target: T2, Orai1; assay: Ca2+ imaging of SOCE, Orai TKO HEK293 cells expressing STIM1 and Orai1; type: cell-based; conditions: 100 μM, dark
# Orai3 [7] = molecular target: T3, Orai3 (Homo sapiens, UniProt Q9BRQ5); assay: Current recording, HEK293 cells expressing Orai3 alone; type: cell-based; conditions: 100 μM, with or without 360 nm light
# TRPC6 = TRPC6 (Homo sapiens, UniProt Q9Y210); assay: Ca2+ imaging of TRPC6-mediated Ca2+ influx in STIM DKO cells; type: cell-based; conditions: 100 μM
# Procedure, shortened: as §1
# STIM1 = STIM1 (Homo sapiens, UniProt Q13586); assay: TIRFM of STIM1 clustering at ER–PM junctions; type: cell-based; conditions: 100 μM, after ER Ca2+ depletion with TG
# Procedure, shortened: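 TIRFM used a 100× (N.A. 1.49) objective. STIM1-mCherry cells were held in zero-Ca2+ solution with 400 nM thapsigargin for 10 min, then received 100 μM test compound and were imaged before and 20 min after. Orai1-EGFP/STIM1-mCherry cells were preincubated with 100 μM compound in zero Ca2+ and imaged before and 10 min after adding 400 nM thapsigargin.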
# TRPC3 = TRPC3 (Homo sapiens, UniProt Q13507); assay: Ca2+ imaging of TRPC3-mediated Ca2+ influx in STIM DKO cells; type: cell-based; conditions: 100 μM
# Procedure, shortened: as §1
# NCX1 = NCX1 (Homo sapiens, UniProt P32418); assay: Ca2+ imaging of reverse Na+/Ca2+ exchange in cells overexpressing NCX1; type: cell-based
# Procedure, shortened: as §1
# [8] = Photostability under repeated illumination; type: physicochemical; conditions: eight cycles 365/520 nm, 1% DMSO in PBS
# Procedure, shortened: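 Test compound at 26 μM in 1% DMSO/PBS was exposed to eight cycles of alternating 5-min 365 nm and 520 nm LED illumination. Absorbance at 329 nm was recorded throughout.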
# Orai1 P245L = Orai1 P245L (Homo sapiens, UniProt Q96D31, P245L); assay: Current recording, constitutively open Orai1 P245L mutant; type: cell-based; conditions: 10 μM
# Procedure, shortened: as §2
# [9] = molecular target: STIM1 together with Orai2 (Homo sapiens, UniProt Q96SN7); assay: Whole-cell patch-clamp CRAC current in cells coexpressing STIM1 and Orai2; type: cell-based
# [10] = Trans:cis isomer ratio by 1H NMR; type: physicochemical
# [11] = tested on: EMT6-GFP murine breast cancer cells; assay: Pulmonary metastatic assay; type: in vivo, mouse
# Procedure, shortened: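 EMT6-GFP cells were treated for 1 h with 1% DMSO or 200 µM test compound, with or without 10 s of 365 nm light (16 mW/cm²) at 0, 30 and 60 min. They were then washed and injected into the tail vein of 8-wk BALB/c mice (5 × 10⁴ cells). After 20 min, lungs were perfused, agarose-inflated and cut into 1–2 mm slices. Slices were cultured 7 d at 37 °C, and GFP⁺ colonies counted (3 slices/mouse, 5 mice/group). GFP⁺ cell percentage was then measured by flow cytometry.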
# [12] = tested on: NFAT transcription in Jurkat NFAT-P/Luciferase (JNL) cells; assay: NFAT-dependent luciferase assay in JNL cells; type: cell-based, human; conditions: 100 μM
# [13] = molecular target: STIM1 and Orai1 (CRAC channel) (Homo sapiens, UniProt Q96D31); assay: Whole-cell patch-clamp CRAC current in HEK293 cells expressing STIM1 and Orai1; type: cell-based
# [14] = tested on: capsaicin-induced nocifensive behavior; assay: Capsaicin-induced forelimb eye wiping test; type: in vivo, mouse
# Procedure, shortened: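 Male C57BL/6JOLAHSD mice (3–4 wk, 5–6 per group) were handled for 2 d and habituated to the cage for 10 min. A 10-μL drop went to the right eye: vehicle (0.1% ethanol in SES), 1 μM capsaicin, 100 μM test compound, or capsaicin plus compound. Forelimb wipes were counted for 5 min, starting 5 min after dosing. Where used, 365 nm light (16 mW/cm², 3 cm, 60 s) was given and counting began 5 min later. Light alone was also tested.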
# Orai3 [15] = molecular target: T3, Orai3; assay: Ca2+ imaging of SOCE, Orai TKO HEK293 cells expressing STIM1 and Orai3; type: cell-based; conditions: 100 μM, dark
# SOCE in HEK293 cells = assay: Ca2+ imaging of SOCE in HEK293 cells; type: cell-based; conditions: 100 μM, 1 mM Ca2+, TG
# [16] = cells treated with 200 μM, no illumination
# STIM1 and Orai1 (CRAC channel), sequence (Q96D31 whole entry): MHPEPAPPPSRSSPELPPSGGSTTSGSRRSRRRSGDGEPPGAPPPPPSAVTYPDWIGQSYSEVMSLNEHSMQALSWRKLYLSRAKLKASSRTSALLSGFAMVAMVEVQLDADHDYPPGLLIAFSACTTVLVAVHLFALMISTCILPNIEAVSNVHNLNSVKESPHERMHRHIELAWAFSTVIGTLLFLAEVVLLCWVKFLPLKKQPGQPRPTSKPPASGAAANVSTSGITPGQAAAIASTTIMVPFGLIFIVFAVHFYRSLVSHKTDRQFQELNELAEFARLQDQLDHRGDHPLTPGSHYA
# STIM1 and Orai1 (CRAC channel), sequence (Q13586 23-685 partner): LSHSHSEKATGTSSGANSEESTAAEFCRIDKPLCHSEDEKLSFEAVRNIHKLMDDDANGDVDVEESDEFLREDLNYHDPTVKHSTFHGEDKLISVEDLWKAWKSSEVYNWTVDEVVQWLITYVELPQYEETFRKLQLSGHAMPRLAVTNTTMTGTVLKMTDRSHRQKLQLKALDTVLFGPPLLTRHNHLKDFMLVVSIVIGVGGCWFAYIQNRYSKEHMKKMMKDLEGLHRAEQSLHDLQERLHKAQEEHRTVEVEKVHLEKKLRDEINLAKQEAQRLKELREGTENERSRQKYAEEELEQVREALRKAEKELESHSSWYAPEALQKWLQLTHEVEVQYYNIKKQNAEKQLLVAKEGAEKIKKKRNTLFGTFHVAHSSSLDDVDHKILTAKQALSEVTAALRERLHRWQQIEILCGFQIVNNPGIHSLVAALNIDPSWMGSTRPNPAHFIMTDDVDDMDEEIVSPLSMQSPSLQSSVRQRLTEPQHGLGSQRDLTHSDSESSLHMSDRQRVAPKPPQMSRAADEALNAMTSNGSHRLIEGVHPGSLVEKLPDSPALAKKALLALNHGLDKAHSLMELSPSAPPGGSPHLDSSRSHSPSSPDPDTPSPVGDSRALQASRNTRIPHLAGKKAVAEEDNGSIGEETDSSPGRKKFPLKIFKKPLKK
# TRPV1, sequence (Q8NER1 whole entry, species assumed): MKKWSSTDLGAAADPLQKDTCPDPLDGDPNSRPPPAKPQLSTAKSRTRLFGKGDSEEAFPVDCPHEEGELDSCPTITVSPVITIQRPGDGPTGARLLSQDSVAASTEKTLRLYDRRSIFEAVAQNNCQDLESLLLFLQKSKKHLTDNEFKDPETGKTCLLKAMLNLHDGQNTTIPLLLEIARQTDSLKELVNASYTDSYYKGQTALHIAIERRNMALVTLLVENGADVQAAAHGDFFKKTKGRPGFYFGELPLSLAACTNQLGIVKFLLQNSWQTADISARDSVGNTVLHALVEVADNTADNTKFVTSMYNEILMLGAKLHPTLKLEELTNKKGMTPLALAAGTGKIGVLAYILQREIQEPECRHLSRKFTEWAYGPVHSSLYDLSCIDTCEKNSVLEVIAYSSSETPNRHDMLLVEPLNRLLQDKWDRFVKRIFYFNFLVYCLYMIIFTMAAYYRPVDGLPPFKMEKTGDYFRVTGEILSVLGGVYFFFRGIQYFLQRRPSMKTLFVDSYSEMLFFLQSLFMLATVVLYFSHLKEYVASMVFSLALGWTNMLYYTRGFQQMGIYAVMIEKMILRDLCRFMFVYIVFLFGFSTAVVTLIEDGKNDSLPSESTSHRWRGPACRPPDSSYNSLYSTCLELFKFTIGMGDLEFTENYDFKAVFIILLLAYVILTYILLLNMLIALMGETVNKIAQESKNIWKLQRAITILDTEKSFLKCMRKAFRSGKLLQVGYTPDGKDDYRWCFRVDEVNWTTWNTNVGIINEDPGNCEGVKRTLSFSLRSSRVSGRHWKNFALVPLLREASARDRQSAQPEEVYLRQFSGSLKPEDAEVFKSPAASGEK
# TRPC3, sequence (Q13507 whole entry, species assumed): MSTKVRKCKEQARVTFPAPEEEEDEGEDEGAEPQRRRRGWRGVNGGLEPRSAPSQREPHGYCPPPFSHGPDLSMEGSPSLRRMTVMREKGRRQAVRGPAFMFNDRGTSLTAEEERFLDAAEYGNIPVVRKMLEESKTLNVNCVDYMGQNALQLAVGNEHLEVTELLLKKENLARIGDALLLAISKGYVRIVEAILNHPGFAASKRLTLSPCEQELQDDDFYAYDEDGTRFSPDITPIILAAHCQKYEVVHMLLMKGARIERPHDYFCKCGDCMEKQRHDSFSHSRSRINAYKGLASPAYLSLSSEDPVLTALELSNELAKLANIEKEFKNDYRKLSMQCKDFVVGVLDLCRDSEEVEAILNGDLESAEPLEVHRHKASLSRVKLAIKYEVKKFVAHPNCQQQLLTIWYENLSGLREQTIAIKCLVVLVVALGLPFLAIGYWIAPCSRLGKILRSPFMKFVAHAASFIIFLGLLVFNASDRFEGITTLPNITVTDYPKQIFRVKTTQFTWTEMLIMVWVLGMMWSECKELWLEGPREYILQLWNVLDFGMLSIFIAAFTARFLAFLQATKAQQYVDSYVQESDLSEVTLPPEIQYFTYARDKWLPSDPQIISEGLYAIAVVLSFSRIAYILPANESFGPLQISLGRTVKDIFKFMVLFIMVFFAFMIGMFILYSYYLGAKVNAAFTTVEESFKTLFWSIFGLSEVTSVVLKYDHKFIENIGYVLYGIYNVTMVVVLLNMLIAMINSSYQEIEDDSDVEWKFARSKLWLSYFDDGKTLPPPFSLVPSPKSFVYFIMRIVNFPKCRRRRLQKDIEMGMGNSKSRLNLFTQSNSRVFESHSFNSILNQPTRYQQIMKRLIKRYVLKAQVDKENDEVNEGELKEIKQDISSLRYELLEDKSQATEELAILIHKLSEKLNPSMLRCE
# Orai2, sequence (Q96SN7 whole entry): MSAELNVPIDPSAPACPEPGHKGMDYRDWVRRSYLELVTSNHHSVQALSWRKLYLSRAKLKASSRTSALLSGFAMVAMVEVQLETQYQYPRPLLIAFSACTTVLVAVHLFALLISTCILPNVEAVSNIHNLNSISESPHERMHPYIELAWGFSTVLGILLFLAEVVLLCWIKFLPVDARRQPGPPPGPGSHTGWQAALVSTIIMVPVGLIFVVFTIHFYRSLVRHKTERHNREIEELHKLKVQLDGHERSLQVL
# STIM1 together with Orai2, sequence (Q96SN7 whole entry): as above
# STIM1, sequence (Q13586 23-685, species assumed): as the sequence (Q13586 23-685 partner) above
# TRPC6, sequence (Q9Y210 whole entry, species assumed): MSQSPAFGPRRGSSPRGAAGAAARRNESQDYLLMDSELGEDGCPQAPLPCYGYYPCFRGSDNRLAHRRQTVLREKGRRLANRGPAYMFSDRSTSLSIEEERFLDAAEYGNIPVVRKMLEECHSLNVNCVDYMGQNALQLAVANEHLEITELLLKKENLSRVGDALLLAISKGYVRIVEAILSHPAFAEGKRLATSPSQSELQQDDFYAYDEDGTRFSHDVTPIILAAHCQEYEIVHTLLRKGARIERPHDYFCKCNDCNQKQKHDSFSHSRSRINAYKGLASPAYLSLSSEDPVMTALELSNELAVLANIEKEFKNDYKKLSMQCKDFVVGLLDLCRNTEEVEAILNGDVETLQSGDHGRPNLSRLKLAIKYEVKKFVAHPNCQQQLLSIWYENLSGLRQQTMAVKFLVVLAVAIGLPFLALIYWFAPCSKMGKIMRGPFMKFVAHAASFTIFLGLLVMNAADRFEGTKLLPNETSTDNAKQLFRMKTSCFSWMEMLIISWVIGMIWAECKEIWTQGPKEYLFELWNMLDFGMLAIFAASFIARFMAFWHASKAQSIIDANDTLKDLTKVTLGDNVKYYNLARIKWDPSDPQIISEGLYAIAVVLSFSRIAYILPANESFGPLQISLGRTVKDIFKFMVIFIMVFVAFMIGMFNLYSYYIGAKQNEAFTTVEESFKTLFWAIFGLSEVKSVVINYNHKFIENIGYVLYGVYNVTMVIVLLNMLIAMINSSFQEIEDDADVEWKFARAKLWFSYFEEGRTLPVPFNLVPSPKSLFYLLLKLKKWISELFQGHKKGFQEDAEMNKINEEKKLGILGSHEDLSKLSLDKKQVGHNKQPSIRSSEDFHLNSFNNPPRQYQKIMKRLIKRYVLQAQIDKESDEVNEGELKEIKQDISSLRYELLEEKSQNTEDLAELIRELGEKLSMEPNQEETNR
# Orai1 V102A, sequence (Q96D31 whole entry V102A): as the sequence (Q96D31 whole entry) above, with V102A counted along it
# NCX1, sequence (P32418 36-973): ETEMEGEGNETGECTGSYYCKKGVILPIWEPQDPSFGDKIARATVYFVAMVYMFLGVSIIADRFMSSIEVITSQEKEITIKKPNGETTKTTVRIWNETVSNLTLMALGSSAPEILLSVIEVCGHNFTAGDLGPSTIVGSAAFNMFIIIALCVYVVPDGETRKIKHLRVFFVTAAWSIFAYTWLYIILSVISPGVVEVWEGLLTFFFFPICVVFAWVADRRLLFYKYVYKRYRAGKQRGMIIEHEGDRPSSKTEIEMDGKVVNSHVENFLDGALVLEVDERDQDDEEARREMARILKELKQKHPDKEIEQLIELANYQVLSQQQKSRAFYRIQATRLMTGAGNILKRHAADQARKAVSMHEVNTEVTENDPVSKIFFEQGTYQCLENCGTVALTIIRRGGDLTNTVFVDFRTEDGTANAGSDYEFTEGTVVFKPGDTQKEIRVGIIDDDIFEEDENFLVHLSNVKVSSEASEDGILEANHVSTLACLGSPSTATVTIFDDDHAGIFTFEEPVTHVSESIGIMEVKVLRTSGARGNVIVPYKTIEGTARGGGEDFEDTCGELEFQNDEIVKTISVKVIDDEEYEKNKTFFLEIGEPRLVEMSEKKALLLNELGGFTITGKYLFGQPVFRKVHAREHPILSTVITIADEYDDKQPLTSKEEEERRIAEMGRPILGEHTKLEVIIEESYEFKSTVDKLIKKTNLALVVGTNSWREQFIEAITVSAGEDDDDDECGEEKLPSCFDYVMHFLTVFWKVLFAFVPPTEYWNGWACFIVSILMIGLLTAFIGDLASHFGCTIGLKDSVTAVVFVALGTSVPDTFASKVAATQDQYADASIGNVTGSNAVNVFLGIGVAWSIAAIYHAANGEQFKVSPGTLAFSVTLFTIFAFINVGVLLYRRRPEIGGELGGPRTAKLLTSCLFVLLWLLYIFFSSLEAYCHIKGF
# Orai1 P245L, sequence (Q96D31 whole entry P245L): as the sequence (Q96D31 whole entry) above, with P245L counted along it
structure (smiles),measurement,setting,value
O=C(Nc1ccn(Cc2ccccc2Oc2ccccc2)n1)c1c(F)cccc1F [GSK5503A],Sensitivity of Orai3 current,[1],sensitive
O=C(Nc1ccn(Cc2ccc(O)cc2C(F)(F)F)n1)c1c(F)cccc1F [GSK7975A],Sensitivity of Orai3 current,[1],sensitive
OB(O)c1ccc(/N=N/c2ccccc2)cc1 [LOCI-1],Effect on IP3-mediated Ca2+ release,InsP3R,did not affect
same,Effect on O1N–O3C channel current,[2],strongly inhibited
same,Effect on SOCE in TG neurons,SOCE in TG neurons,inhibited
same,Effect on Orai1 V102A current,Orai1 V102A,negligible effect
same,Effect on SOCE mediated by Orai2,Orai2,strongly inhibits
same,Ki,[3],131 ± 24 µM
same,inhibition at 100 µM,[3]; read-out: Average inhibition of Orai3 activity,~35%
same,Effect on TRPV1-mediated Ca2+ influx,TRPV1,did not affect
same,TRPV1 activity in presence of cis or trans conformations,TRPV1; HEK293 STIM DKO cells expressing TRPV1,unchanged
same,Current change on application,Orai1 [4],did not induce a notable current change
same,Effect on O3N–O1C channel current,[5],small and inconsistent effect
same,Effect on SOCE mediated by Orai1,Orai1 [6],strongly inhibits
same,Current change on application,Orai3 [7],did not induce a notable current change
same,Effect on TRPC6-mediated Ca2+ influx,TRPC6,did not affect
same,Effect on clustering of STIM1 in puncta at ER–PM junctions,STIM1,did not affect
same,Effect on TRPC3-mediated Ca2+ influx,TRPC3,did not affect
same,Effect on sodium–calcium exchange activity,NCX1,did not inhibit
same,Photofatigue on repeated illumination,[8],without significant photofatigue
same,Effect on Orai1 P245L current,Orai1 P245L,strongly inhibited
same,Ki,[9],15.5 ± 1.8 µM
same,"Trans isomer content, dark-adapted",[10],94%
same,GFP-positive cancer cells in lung tissue,[11]; cells treated with 200 μM and 365 nm illumination,~1.3%
same,GFP-positive cancer cells in lung tissue,[11]; [16],~0.65%
same,Number of metastatic colonies vs DMSO,[11]; [16],significantly fewer metastatic colonies
same,Inhibition of NFAT transcription,"[12]; 16 h, in the dark",more than 80%
same,NFAT transcription after 365 nm light,[12]; two pulses of 365 nm light,fully restore transcription to control levels
same,Control of channel activity when infused into the cytosol via the patch pipette,[13]; 0.5 mM in pipette solution,failed to do so
same,Ki,"[13]; Ki, dose-inhibition analysis, HEK293 STIM1+Orai1, LOCI-1 n = 3, LOCI-2 n = 4",5.5 ± 0.26 µM
same,Restoration of inhibited current by 360 nm light,"[13]; LOCI-1 10 μM, LOCI-2 10 μM, 2-APB 100 μM",fully restored
same,"Eye wiping response, applied alone","[14]; 100 μM alone, topical to eye",neither LOCI-1 nor 365 nm light elicits an appreciable nocifensive behavior
same,Inhibitory effect on eye wiping after a pulse of 365 nm light,"[14]; 100 μM with 1 μM capsaicin, 365 nm 60 s",fully reversed
same,"Eye wiping response, cotreatment with capsaicin","[14]; 100 μM with 1 μM capsaicin, topical to eye, vs capsaicin alone",significantly lower responses
same,Effect on SOCE mediated by Orai3,Orai3 [15],not
same,Effect on SOCE,SOCE in HEK293 cells,inhibited
